Legend:
[1] = test system: PHDVC5HCHNSD1; test: NMR titration; format: binding, murine; settings: for average CSP value <CSP>: 15N HSQC of PHDVC5HCHNSD1 (0.2 mM), up to 12 molar excess of peptide, 295 K, pH 6.3; for interaction strength: fast exchange regime; for interaction strength / affinity: up to 12 molar excess; for affinity: no saturation
Summary of the method: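 15N-labelled PHDvC5HCH domain was expressed in E. coli BL21(DE3) in 15NH4Cl minimal medium with 1 mM IPTG at 28°C overnight. Protein at 0.2–0.3 mM, quantified by UV (ε 12490 M⁻¹cm⁻¹), was in 20 mM sodium phosphate pH 6.3, 0.15 M NaCl, 2 mM DTT, 50 μM ZnCl₂. Peptide (>98% pure, 15 mM stock, dry-weight quantified) was added stepwise; 2D 15N-HSQC was acquired per point. CSP = [(ΔδHN² + ΔδN²/25)/2]^½.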

[2] = test system: PHDVC5HCHNSD1; settings: biotinylated peptides, 21 aminoacids long; cited from earlier work

Molecule	amide chemical shifts induced ([1]; NMR titration, up to 300 mM of Lysine)	binding in vitro [2]	average CSP value <CSP> [1]	interaction strength ([1]; NMR titration)	affinity ([1]; NMR titration)
NCCCC[C@H](N)C(=O)O [Lysine]	induced amide chemical shifts in the same region				
H3K4me3_1–21: Synthetic histone H3 peptide, K4me3		binds	~0.02 ppm	extremely weak interactions	affinities in the high mM range
H3K9me3_1–21: Synthetic histone H3 peptide, K9me3		binds	~0.02 ppm	extremely weak interactions	affinities in the high mM range
H3_1–21: Synthetic histone H3 peptide			~0.02 ppm	extremely weak interactions	affinities in the high mM range

Reference: article PMC4838375 (Nucleic Acids Research, 2016)
